In ChEMBL document CHEMBL1821649, “Synthesis, characterization of some benzazoles bearing pyridine moiety: search for novel anticancer agents” (2011):

Legend:
Assay type in all cases: functional
A498 = experiment: Antitumor activity against human A498 cells after 48 hrs by SRB assay; settings: A498, 48 h; for CC50: read-out: LC50 (the source's name)
Outline: (§1)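 NCI-60 human tumour cell panel run under the National Cancer Institute Drug Evaluation Branch protocol. Compounds passing a single-dose prescreen were retested on all lines at five 10-fold dilutions. Growth was expressed as percent growth of treated cells. Response parameters were GI50 (molar concentration giving 50% growth inhibition), TGI (total growth inhibition) and LC50 (median lethal concentration).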

SNB-75 = experiment: Antitumor activity against human SNB75 cells after 48 hrs by SRB assay; settings: SNB-75, 48 h; outline: as §1
MOLT-4 = experiment: Antitumor activity against human MOLT4 cells after 48 hrs by SRB assay; settings: MOLT-4, 48 h; outline: as §1
SN12C = experiment: Antitumor activity against human SN12C cells after 48 hrs by SRB assay; settings: for CC50: read-out: LC50 (the source's name); outline: as §1
LOX IMVI = experiment: Antitumor activity against human LOXIMVI cells after 48 hrs by SRB assay; settings: for CC50: read-out: LC50 (the source's name); outline: as §1
[1] = Antitumor activity against human Hs 578T cells after 48 hrs by SRB assay; settings: for CC50: read-out: LC50 (the source's name); outline: as §1
KM12 = experiment: Antitumor activity against human KM12 cells after 48 hrs by SRB assay; settings: KM12, 48 h; for CC50: read-out: LC50 (the source's name); outline: as §1
SR = experiment: Antitumor activity against human SR cells after 48 hrs by SRB assay; outline: as §1
OVCAR-5 = experiment: Antitumor activity against human OVCAR5 cells after 48 hrs by SRB assay; settings: OVCAR-5, 48 h; for CC50: read-out: LC50 (the source's name); outline: as §1
SK-MEL-5 = experiment: Antitumor activity against human SK-MEL-5 cells after 48 hrs by SRB assay; settings: SK-MEL-5, 48 h; outline: as §1
HCT-116 = experiment: Antitumor activity against human HCT116 cells after 48 hrs by SRB assay; settings: HCT-116, 48 h; for CC50: read-out: LC50 (the source's name); outline: as §1
A549 = experiment: Antitumor activity against human A549 cells after 48 hrs by SRB assay; settings: A549, 48 h; for CC50: read-out: LC50 (the source's name); outline: as §1
HCC 2998 = experiment: Antitumor activity against human HCC2998 cells after 48 hrs by SRB assay; settings: HCC 2998, 48 h; for CC50: read-out: LC50 (the source's name); outline: as §1
SNB-19 = experiment: Antitumor activity against human SNB19 cells after 48 hrs by SRB assay; settings: SNB-19, 48 h; outline: as §1
OVCAR-8 = experiment: Antitumor activity against human OVCAR8 cells after 48 hrs by SRB assay; settings: OVCAR-8, 48 h; outline: as §1
MDA-MB-468 = experiment: Antitumor activity against human MDA-MB-468 cells after 48 hrs by SRB assay; settings: MDA-MB-468, 48 h; for CC50: read-out: LC50 (the source's name); outline: as §1
SK-MEL-28 = experiment: Antitumor activity against human SK-MEL-28 cells after 48 hrs by SRB assay; settings: SK-MEL-28, 48 h; outline: as §1
RXF 393 = experiment: Antitumor activity against human RXF393 cells after 48 hrs by SRB assay; settings: RXF 393, 48 h; for CC50: read-out: LC50 (the source's name); outline: as §1
SK-MEL-2 = experiment: Antitumor activity against human SK-MEL-2 cells after 48 hrs by SRB assay; settings: SK-MEL-2, 48 h; outline: as §1
EKVX = experiment: Antitumor activity against human EKVX cells after 48 hrs by SRB assay; settings: for CC50: read-out: LC50 (the source's name); outline: as §1
RPMI-8226 = experiment: Antitumor activity against human RPMI8226 cells after 48 hrs by SRB assay; settings: RPMI-8226, 48 h; for CC50: read-out: LC50 (the source's name); outline: as §1
NCI/ADR-RES = experiment: Antitumor activity against human NCI/ADR-RES cells after 48 hrs by SRB assay; settings: for CC50: read-out: LC50 (the source's name); outline: as §1
CAKI-1 = experiment: Antitumor activity against human Caki1 cells after 48 hrs by SRB assay; settings: CAKI-1, 48 h; for CC50: read-out: LC50 (the source's name); outline: as §1
HOP-62 = experiment: Antitumor activity against human HOP62 cells after 48 hrs by SRB assay; settings: HOP-62, 48 h; for CC50: read-out: LC50 (the source's name); outline: as §1
PC-3 = experiment: Antitumor activity against human PC3 cells after 48 hrs by SRB assay; settings: PC-3, 48 h; outline: as §1

With Cc1cc2nc(-c3c(N)ncc(C#N)c3-c3ccc(Cl)cc3)[nH]c2cc1C the GI50 (A498) was 11.8 µM, the TGI (A498) was 59.2 µM and the CC50 (A498) was over 100 µM. It also gave a GI50 (SNB-75) of 12.9 µM, an LC50 (SNB-75) of 81.3 µM and a TGI (SNB-75) of 32.4 µM. The GI50 (MOLT-4) was 100 µM, the LC50 (MOLT-4) was over 100 µM and the TGI (MOLT-4) was over 100 µM. For the same compound, the GI50 (SN12C) was 31 µM, the TGI (SN12C) was over 100 µM and the CC50 (SN12C) was over 100 µM. The GI50 (LOX IMVI) was 5.83 µM, the TGI (LOX IMVI) was 26 µM and the CC50 (LOX IMVI) was 80.7 µM. For the same compound, the GI50 [1] was 12 µM, the TGI [1] was over 100 µM and the CC50 [1] was over 100 µM. For the same compound, the GI50 (KM12) was 14.8 µM, the TGI (KM12) was over 100 µM and the CC50 (KM12) was over 100 µM. It also gave a GI50 (SR) of 28.7 µM, an LC50 (median lethal concentration) (SR) of over 100 µM and a TGI (SR) of over 100 µM. It also gave a GI50 (OVCAR-5) of 14.7 µM, a TGI (OVCAR-5) of over 100 µM and a CC50 (OVCAR-5) of over 100 µM. It also gave a GI50 (SK-MEL-5) of 10 µM, an LC50 (SK-MEL-5) of over 100 µM and a TGI (SK-MEL-5) of 33.4 µM. It also gave a GI50 (HCT-116) of 3.47 µM, a TGI (HCT-116) of 19.7 µM and a CC50 (HCT-116) of 66.3 µM. It also gave a GI50 (A549) of 4.17 µM, a TGI (A549) of 24.9 µM and a CC50 (A549) of over 100 µM. The GI50 (HCC 2998) was 20.9 µM, the TGI (HCC 2998) was over 100 µM and the CC50 (HCC 2998) was over 100 µM. For the same compound, the GI50 (SNB-19) was 19.5 µM, the LC50 (median lethal concentration) (SNB-19) was over 100 µM and the TGI (SNB-19) was 75.6 µM. It also gave a GI50 (OVCAR-8) of 4.53 µM, an LC50 (median lethal concentration) (OVCAR-8) of over 100 µM and a TGI (OVCAR-8) of 29.6 µM. For the same compound, the GI50 (MDA-MB-468) was 12.4 µM, the TGI (MDA-MB-468) was 51.5 µM and the CC50 (MDA-MB-468) was over 100 µM. The GI50 (SK-MEL-28) was 5.8 µM, the LC50 (median lethal concentration) (SK-MEL-28) was over 100 µM and the TGI (SK-MEL-28) was 40.2 µM. It also gave a GI50 (RXF 393) of 3.18 µM, a TGI (RXF 393) of 13.7 µM and a CC50 (RXF 393) of 42.6 µM. It also gave a GI50 (SK-MEL-2) of 20.4 µM, an LC50 (median lethal concentration) (SK-MEL-2) of over 100 µM and a TGI (SK-MEL-2) of over 100 µM. The GI50 (EKVX) was 14.4 µM, the TGI (EKVX) was 76.7 µM and the CC50 (EKVX) was over 100 µM. For the same compound, the GI50 (RPMI-8226) was 5.55 µM, the TGI (RPMI-8226) was over 100 µM and the CC50 (RPMI-8226) was over 100 µM. For the same compound, the GI50 (NCI/ADR-RES) was 15.7 µM, the TGI (NCI/ADR-RES) was over 100 µM and the CC50 (NCI/ADR-RES) was over 100 µM. The GI50 (CAKI-1) was 12.1 µM, the TGI (CAKI-1) was over 100 µM and the CC50 (CAKI-1) was over 100 µM. It also gave a GI50 (HOP-62) of 6.36 µM, a TGI (HOP-62) of 21.7 µM and a CC50 (HOP-62) of 55.9 µM.

Work on COc1ccc(-c2c(C#N)cnc(N)c2-c2nc3cc(C)c(C)cc3[nH]2)cc1 yielded a GI50 (A498) of 10.7 µM, a TGI (A498) of 63.6 µM and a CC50 (A498) of over 100 µM. It also gave a GI50 (SNB-75) of 2.36 µM, an LC50 (SNB-75) of 32.4 µM and a TGI (SNB-75) of 8.19 µM. For the same compound, the GI50 (MOLT-4) was over 100 µM, the LC50 (MOLT-4) was over 100 µM and the TGI (MOLT-4) was over 100 µM. For the same compound, the GI50 (SN12C) was 25.4 µM, the TGI (SN12C) was over 100 µM and the CC50 (SN12C) was over 100 µM. The GI50 (LOX IMVI) was 5.74 µM, the TGI (LOX IMVI) was over 100 µM and the CC50 (LOX IMVI) was over 100 µM. For the same compound, the GI50 [1] was 5.87 µM, the TGI [1] was over 100 µM and the CC50 [1] was over 100 µM. The GI50 (KM12) was 3.47 µM, the TGI (KM12) was over 100 µM and the CC50 (KM12) was over 100 µM. It also gave a GI50 (SR) of 5.64 µM, an LC50 (median lethal concentration) (SR) of over 100 µM and a TGI (SR) of over 100 µM. For the same compound, the GI50 (OVCAR-5) was 52.4 µM, the TGI (OVCAR-5) was over 100 µM and the CC50 (OVCAR-5) was over 100 µM. The GI50 (SK-MEL-5) was 8.78 µM, the LC50 (SK-MEL-5) was over 100 µM and the TGI (SK-MEL-5) was over 100 µM. For the same compound, the GI50 (HCT-116) was 4.63 µM, the TGI (HCT-116) was over 100 µM and the CC50 (HCT-116) was over 100 µM. The GI50 (A549) was 6.54 µM, the TGI (A549) was 72.5 µM and the CC50 (A549) was over 100 µM. The GI50 (HCC 2998) was 11 µM, the TGI (HCC 2998) was over 100 µM and the CC50 (HCC 2998) was over 100 µM. For the same compound, the GI50 (SNB-19) was 7.06 µM, the LC50 (median lethal concentration) (SNB-19) was over 100 µM and the TGI (SNB-19) was 57.1 µM. For the same compound, the GI50 (OVCAR-8) was 5.2 µM, the LC50 (median lethal concentration) (OVCAR-8) was over 100 µM and the TGI (OVCAR-8) was 26.8 µM. The GI50 (MDA-MB-468) was 6.22 µM, the TGI (MDA-MB-468) was 23.1 µM and the CC50 (MDA-MB-468) was 68 µM. The GI50 (SK-MEL-28) was 17.2 µM, the LC50 (median lethal concentration) (SK-MEL-28) was over 100 µM and the TGI (SK-MEL-28) was over 100 µM. The GI50 (RXF 393) was 6.68 µM, the TGI (RXF 393) was 20.4 µM and the CC50 (RXF 393) was 54.1 µM. It also gave a GI50 (PC-3) of 8.86 µM, a GI50 (SK-MEL-2) of 10.8 µM and an LC50 (median lethal concentration) (SK-MEL-2) of over 100 µM. It also gave a TGI (SK-MEL-2) of 98 µM, a GI50 (EKVX) of 15.8 µM and a TGI (EKVX) of over 100 µM. It also gave a CC50 (EKVX) of over 100 µM, a GI50 (RPMI-8226) of 32.5 µM and a TGI (RPMI-8226) of over 100 µM. It also gave a CC50 (RPMI-8226) of over 100 µM, a GI50 (NCI/ADR-RES) of 6.84 µM and a TGI (NCI/ADR-RES) of over 100 µM. For the same compound, the CC50 (NCI/ADR-RES) was over 100 µM, the GI50 (CAKI-1) was 14.6 µM and the TGI (CAKI-1) was over 100 µM. The CC50 (CAKI-1) was over 100 µM, the GI50 (HOP-62) was 3.65 µM and the TGI (HOP-62) was 14.4 µM. The CC50 (HOP-62) was 45.2 µM.
